High-throughput results (PubChem)
An excerpt weighted towards active compounds, which were near 2.6% of everything screened.
MC4R barr agon – human MC4R agonism via beta-arrestin. P32245. U2OS MC4R beta-arrestin complementation, luminescence; percent of melanotan II response, DMSO zero. activation, % at 8.9 µM. hit rate 0.98% among 360,000;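 active means activation above a per-plate cutoff, the mean activation of sample wells on that plate plus 3 SD, cut at about 8% in these data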
ABCB6 inh MLPCN – blocks the human ABCB6 transporter. Q9NP58. K562-ABCB6 porphyrin accumulation, flow cytometry, 1 h; active compounds read low. fluorescence ratio to DMSO, % at 10 µM. hit rate 0.19% among 360,000;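 active means fluorescence ratio to DMSO below 75%, the collection mean minus 3 SD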;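 further: signal is porphyrin accumulated inside mitochondria; 100% equals median channel fluorescence of DMSO control wells; lower ratio means ABCB6 inhibition with less porphyrin fluorescence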
Target sequence (Q9NP58 whole entry, looked up): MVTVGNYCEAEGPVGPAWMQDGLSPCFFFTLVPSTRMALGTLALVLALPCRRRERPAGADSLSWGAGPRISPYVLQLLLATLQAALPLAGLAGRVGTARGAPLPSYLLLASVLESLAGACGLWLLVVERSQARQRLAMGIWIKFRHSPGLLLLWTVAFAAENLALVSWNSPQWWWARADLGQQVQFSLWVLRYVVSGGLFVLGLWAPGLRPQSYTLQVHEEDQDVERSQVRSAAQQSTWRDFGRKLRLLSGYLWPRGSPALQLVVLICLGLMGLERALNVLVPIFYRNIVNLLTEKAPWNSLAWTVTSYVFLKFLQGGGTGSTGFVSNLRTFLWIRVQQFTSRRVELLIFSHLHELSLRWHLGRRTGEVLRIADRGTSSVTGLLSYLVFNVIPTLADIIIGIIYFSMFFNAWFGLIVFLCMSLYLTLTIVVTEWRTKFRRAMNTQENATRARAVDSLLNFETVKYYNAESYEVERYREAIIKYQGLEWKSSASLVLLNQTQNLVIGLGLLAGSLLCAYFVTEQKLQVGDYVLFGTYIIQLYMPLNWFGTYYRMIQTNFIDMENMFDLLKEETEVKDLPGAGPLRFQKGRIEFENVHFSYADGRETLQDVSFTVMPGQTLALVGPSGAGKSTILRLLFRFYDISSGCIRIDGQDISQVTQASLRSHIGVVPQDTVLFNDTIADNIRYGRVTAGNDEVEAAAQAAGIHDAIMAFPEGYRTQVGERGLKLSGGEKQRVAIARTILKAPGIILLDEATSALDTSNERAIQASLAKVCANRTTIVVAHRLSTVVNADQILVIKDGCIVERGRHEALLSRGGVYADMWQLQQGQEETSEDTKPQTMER
hiPSC survival – enhancers of human iPSC single-cell survival. hiPSC single-cell survival, ATPlite luminescence; 100% = ROCK inhibitor wells, 0% = DMSO. survival enhancement, % at 20 µM. hit rate 0.044% among 360,000; in the data active means survival enhancement above about 18%;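 further: cells exposed to compounds for 16 hours before the ATP read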
Exocytosis inh – lytic granule exocytosis inhibition. TALL-104 LAMP-1 surface exposure, flow cytometry; cells stimulated with thapsigargin and PMA. inhibition, % at 10 µM. hit rate 0.66% among 360,000;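 active means inhibition above about 55%, limit read from the data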
TbMetRS inhib – Trypanosoma brucei MetRS inhibition; AID 624268; inhibition, % at 11.9 µM; purified T. brucei MetRS, ATP depletion, Kinase-Glo luminescence; hit rate 0.4% among 360,000;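 active means inhibition above a per-plate cutoff of the control wells' mean inhibition plus 3 SD, cut at about 5.5% in these data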;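 further: 0% = DMSO wells median and 100% = median of wells with control inhibitor compound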
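Dosing: 11.9 µM compound single dose, 0.9% DMSO; Assay system: purified T. brucei MetRS enzyme; Measured by: Kinase-Glo luciferase luminescence reporting remaining unconsumed ATP; Schedule: 15 min plus 2 h at 25 °C.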
MC4R antagonist – blocks human MC4R cAMP signaling; P32245; MC4R-expressing cells, MTII-stimulated cAMP, LANCE TR-FRET; inhibition, % at 6.5 µM; hit rate 0.48% among 360,000; AID 540295;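 active means inhibition above its plate's cutoff, the mean of tested wells on that plate plus 3 SD, cut at about 29% in these data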;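 further: 0% = Melanotan II alone and 100% = Melanotan II plus saturating MCL0020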
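System – human MC4R-expressing U2OS cells · Also added – Melanotan II · Dosing – one concentration, 6.5 µM nominal · Timing – 30-min compound, 1-h challenge, 1-h detection, room temperature · Measured by – Eu-cAMP/anti-cAMP TR-FRET, emission 671 nm · Replicates – singlicate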
U2OS cAMP counter – U2OS forskolin cAMP inhibition counter-screen; shares compounds with MC4R antagonist; parental U2OS, LANCE TR-FRET; inhibition, % at 6.5 µM; hit rate 26% among 1,600; AID 602193;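 active means mean inhibition over triplicates above the low-control well mean plus 3 SD, set per campaign, cut at about 13% in these data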;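 further: signal is single emission at 671 nm which falls as cellular cAMP rises; 0% = forskolin-stimulated wells and 100% = buffer without forskolin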
MC4R cAMP antag – human MC4R cAMP antagonism confirmation | shares compounds with MC4R antagonist | MC4R-expressing cells, MTII-stimulated cAMP, TR-FRET | inhibition, % at 6.5 µM | hit rate 27% among 1,600 | AID 602195; in the data active means inhibition above about 29%;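 further: 0% = agonist stimulated wells alone and 100% = agonist stimulated wells plus saturating reference antagonist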
Numbers without * were called inactive; nt = no result shown.

SMILES	MC4R barr agon	ABCB6 inh MLPCN	hiPSC survival	Exocytosis inh	TbMetRS inhib	MC4R antagonist	U2OS cAMP counter	MC4R cAMP antag
Cc1ccc(-c2cnc3ccccc3n2)cc1C	0.0	91.0	-0.5	-5.5	-1.4	-6.5	nt	nt
CC(C)(C)OC(=O)NCc1ccc(NC(=O)c2nc[nH]c2C(=O)N[C@@H](Cc2ccccc2)C(=O)OCc2ccccc2)cc1	94.6*	101.0	2.5	-7.6	-0.1	62.8*	-5.1	36.1*
COc1cc(C(=S)N2CCOCC2)ccc1OS(=O)(=O)c1ccccc1[N+](=O)[O-]	-1.5	103.0	-0.2	-3.8	-0.1	32.7*	-1.1	-5.3
CCOC(=O)c1c(C)[nH]c(C(=O)NNC(=O)c2ccccc2F)c1C	2.9	103.0	-0.1	-8.7	-0.3	7.2	nt	nt
Cc1ccccc1OCC(=O)NC(=S)Nc1ccc(S(=O)(=O)NC2CCCCC2)cc1	2.8	95.0	-1.8	-0.6	-0.9	4.2	nt	nt
O=C(O)CCC(=O)N1N=C(c2ccc(Br)cc2)CC1c1cccs1 (stereo unspecified)	-2.3	102.0	1.7	-4.2	0.7	30.0*	3.8	6.3
CCOC(=O)c1c(-c2ccccc2)csc1NC(=O)COc1ccc2c(C)cc(=O)oc2c1	-0.3	93.0	-0.8	3.8	0.0	29.7*	1.2	1.1
COc1ccccc1C1CC(c2cccs2)=NN1C(=O)CCC(=O)O (stereo unspecified)	-1.6	102.0	0.1	-1.7	-1.0	6.8	nt	nt
Cc1ccc(-c2nnc(-c3cccc4ccccc34)o2)cc1	0.3	95.0	-2.5	34.7	0.0	3.5	nt	nt
O=C(Nc1cccc(C(=O)N2CCCc3ccccc32)c1)c1ccccc1	-1.1	95.0	1.1	-7.5	-0.1	2.6	nt	nt
CC1(C)CC(=O)C(C=NCCN2CCN(C3CC(=O)N(c4ccc(Br)cc4)C3=O)CC2)=C(O)C1 (stereo unspecified)	3.4	99.0	-1.0	0.5	-0.2	33.4*	-3.5	-18.8
COc1ccc(-c2cc(C#N)nc(Cl)n2)cc1	-3.8	107.0	2.7	9.3	-0.1	-26.4	nt	nt
CCCCNC(=O)N1CCN(c2ccnc3cc(Cl)ccc23)CC1	-0.9	158.0	-0.2	-12.3	-0.4	6.5	nt	nt
O=C(CSc1nnnn1-c1ccc(F)cc1F)Nc1ccccc1F	0.4	103.0	-0.2	-4.0	-0.8	2.1	nt	nt
Cc1ccccc1CN(c1ccc(C(=O)N2CCN(C)CC2)cc1)S(C)(=O)=O	2.6	99.0	-0.7	2.8	-0.3	16.6	nt	nt
O=C(/C=C/c1ccc(Cl)cc1)Nc1ccc(N2CCOCC2)cc1	2.2	93.0	-0.9	1.9	-1.2	4.2	nt	nt
CCSc1nnc(-c2ccccc2SC)o1	-1.8	96.0	-1.0	-3.1	0.5	30.0*	8.1	9.6
Cn1c(SCC(=O)Nc2cccc(F)c2)nnc1-c1cc2ccccc2o1	7.7	93.0	0.9	1.3	-0.4	31.3*	4.4	3.4
O=C(CN1C(=O)NC2(CCCC2)C1=O)Nc1ccc(S(=O)(=O)N2CCOCC2)cc1	-2.4	102.0	-1.1	1.6	-0.1	34.1*	1.0	-2.9
O=C(Nc1nc2ccc([N+](=O)[O-])cc2s1)C1CCCO1 (stereo unspecified)	-1.9	92.0	-1.9	2.3	-0.5	3.5	nt	nt
CCN1CCN(c2ccc(NC(=O)c3ccc(Cl)c(S(=O)(=O)N4CCCC4)c3)cc2)CC1	-2.5	93.0	-0.3	2.7	-0.4	5.5	nt	nt
COc1cc(/C=C/C(=O)Nc2ccc(S(=O)(=O)Nc3onc(C)c3C)cc2)cc(OC)c1OC	0.4	103.0	0.0	2.8	-0.3	12.0	nt	nt
O=c1c2c(-c3cccs3)csc2[nH]c(=S)n1-c1ccccc1	-1.3	95.0	1.7	0.2	-0.7	31.4*	17.7*	33.5*
c1ccc(OCc2nnc3sc(-c4cccs4)nn23)cc1	-0.3	95.0	-4.8	-6.2	-0.3	-5.1	nt	nt
CC(=O)NCCc1nc2cc(NC(=O)c3ccccc3C)ccc2n1C	-0.2	97.0	-0.2	-4.1	-0.8	3.8	nt	nt
SMILES	MC4R barr agon	ABCB6 inh MLPCN	hiPSC survival	Exocytosis inh	TbMetRS inhib	MC4R antagonist	U2OS cAMP counter	MC4R cAMP antag
Cc1ccc(CC(=O)N2CCN(c3cccc(C(F)(F)F)c3)CC2)cc1	2.8	97.0	-0.3	-2.1	0.5	33.2*	-0.8	0.3
O=C1CCC(C(=O)N(CCO)Cc2ccccc2)CN1CCc1cccc(F)c1 (stereo unspecified)	-2.6	97.0	1.1	-19.5	0.1	-2.7	nt	nt
COc1ccccc1NCC(=O)N/N=C(\C)c1cccs1	1.8	102.0	2.8	-6.2	0.0	39.8*	2.2	10.3
O=C(COc1ccc(S(=O)(=O)N2CCOCC2)cc1)N1CCCCCC1	-4.4	98.0	-4.0	-3.3	-0.6	2.1	nt	nt
COc1ccccc1-c1cc(C(=O)Nc2cccnc2Cl)no1	7.6	101.0	2.1	-1.3	-0.3	21.4	nt	nt
c1ccc(-c2ccccc2OCc2nnc3n2CCC3)cc1	1.5	99.0	0.0	-2.6	-0.5	-0.9	nt	nt
COC(=O)COc1ccc(NS(=O)(=O)c2cccc([N+](=O)[O-])c2)cc1	-2.3	99.0	1.3	6.1	-0.6	30.8*	22.3*	43.2*
C=CC(=O)N1C/C(=C/c2ccc(Cl)cc2)C(=O)/C(=C\c2ccc(Cl)cc2)C1	-2.7	100.0	3.6	86.5*	-0.3	44.9*	22.4*	21.4
CCn1c(CC(=O)Nc2ccc(F)cc2)nnc1SCC(=O)N1CCOCC1	-3.0	98.0	-0.2	19.6	0.4	5.4	nt	nt
Cc1ccc2oc(=O)c3cnn(CC(=O)NCCN(C)C)c3c2c1	-0.1	89.0	0.7	0.2	-0.6	3.4	nt	nt
CCCCC(=O)OCC(=O)c1cc(C)n(-c2c(C)n(C)n(-c3ccccc3)c2=O)c1C	0.3	89.0	0.8	0.7	1.9	30.7*	0.1	0.3
COc1ccc(N2CCN(C(=O)CCCn3c(=O)[nH]c4ccsc4c3=O)CC2)cc1	0.6	99.0	-1.8	-4.6	2.1	-0.9	nt	nt
O=C(CCC(=O)c1ccc(F)cc1)OC1CCOC1=O (stereo unspecified)	-0.3	97.0	-1.9	-1.3	-1.5	32.6*	21.5*	37.1*
COc1ccc(-n2c(=S)[nH]c3cc(C(=O)NCc4cccnc4)ccc3c2=O)cc1	-2.1	103.0	-0.3	10.3	0.2	4.4	nt	nt
CC(=O)c1cccc(NC(=O)Cn2cnc(S(=O)(=O)N3CCCCC3)c2)c1	0.1	103.0	0.3	11.4	0.6	6.5	nt	nt
CCc1ccc(-c2nc3ccc(Br)cc3c(C(=O)O)c2C)s1	-1.3	92.0	-0.6	-14.2	-0.9	132.7*	101.8*	181.8*
O=C(Nc1cc(Cl)ncn1)c1ccccc1	0.1	104.0	0.1	0.0	0.6	30.0*	16.9*	38.1*
